Data taken from ChEMBL document CHEMBL1255219, “Discovery of a β-d-2'-deoxy-2'-α-fluoro-2'-β-C-methyluridine nucleotide prodrug (PSI-7977) for the treatment of hepatitis C virus” (J Med Chem, 2010).

Legend:
[1] = Cytotoxicity against human HepG2 cells assessed as inhibition of ribosomal DNA; format: cell-based
In short: (§1)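 CEM or HepG2 cells at 1 × 10^4 per well, compound serially diluted from 100 μM, 14 days at 37 °C, 5% CO2. Medium with compound renewed on days 7 and 11. Total DNA extracted; mitochondrial COXII DNA and rDNA measured by multiplex quantitative PCR. ΔCt converted to log reduction, inhibition relative to untreated cells, and the 90% inhibitory concentration reported.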

[2] = tested on: Hepatitis C virus NS5B S96T/N142T mutant; assay: Antiviral activity against HCV expressing NS5B polymerase S96T/N142T mutation infected in human ET-lunet cells
[3] = tested on: Hepatitis C virus; assay: Antiviral activity against HCV infected in human ET-lunet cells; format: functional, Hepacivirus hominis
In short: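 ET-lunet replicon cells seeded at 3000 cells/well. Compounds serially diluted in culture medium without G418 and added to cells, which were incubated 4 days at 37 °C in 5% CO2. HCV RNA replication measured by quantitative real-time RT-PCR as ΔCt against the mean no-drug control threshold cycle. EC90, the concentration giving 90% inhibition, was calculated.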

[4] = tested on: CCRF-CEM; assay: Cytotoxicity against human CEM cells assessed as inhibition of ribosomal DNA up to 100 uM; format: cell-based; in short: as §1
[5] = tested on: Hepatitis C virus; assay: Antiviral activity against HCV infected in human clone A cells; format: functional, Hepacivirus hominis
In short: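 Clone A replicon cells seeded at 1500 cells/well. Compounds serially diluted in G418-free culture medium and added, then incubated 4 days at 37 °C in 5% CO2. HCV RNA quantified by real-time RT-PCR as ΔCt relative to the mean no-drug control.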

[6] = tested on: CCRF-CEM; assay: Cytotoxicity against human CEM cells assessed as inhibition of mitochondrial DNA up to 100 uM; format: cell-based; in short: as §1
[7] = tested on: Hepatitis C virus; assay: Antiviral activity against HCV expressing NS5B polymerase S282T mutation infected in clone A cells; format: functional, Hepacivirus hominis
In short: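 Replicon cells seeded at 1500 (clone A) or 3000 (ET-lunet) per well. Serially diluted compound added in medium without G418, 4 days at 37 °C, 5% CO2. HCV RNA measured by real-time RT-PCR as ΔCt versus no-drug control. EC90 calculated; fold change of S282T mutant versus wild-type replicon EC90. At least three independent experiments.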

[8] = Cytotoxicity against human HepG2 cells assessed as inhibition of mitochondrial DNA; format: cell-based; in short: as §1

CC(C)OC(=O)[C@H](C)N[P@](=O)(OC[C@H]1O[C@@H](n2ccc(=O)[nH]c2=O)[C@](C)(F)[C@@H]1O)Oc1ccccc1 [SOFOSBUVIR]
CC90 [1]: 68.6 µM | EC90 [2]: 0.11 µM | EC90 [3]: 0.23 µM | Activity [4]: Non-toxic | EC90 [5]: 0.42 µM | Activity [6]: Non-toxic | EC90 [7]: 7.8 µM | CC90 [8]: 72.1 µM
